Test results: ChEMBL document CHEMBL1629475, “Synthesis of new chalcone derivatives containing a rhodanine-3-acetic acid moiety with potential anti-bacterial activity” (2010)
Converted amounts (≈) assume the structure as drawn. The source made the active and inactive calls. The rule behind the calls is not given here.

What follows are molecules tested on Streptococcus mutans (assay: Antibacterial activity against Streptococcus mutans KCTC 3289 after 20 hrs by twofold serial dilution technique). Conditions: KCTC 3289, 20 h.
Format: functional
Summary of the method: (§1)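 Inoculum was 10⁵ CFU/mL, and MIC was read after incubation at 37 °C for 20 h. Oxacillin and norfloxacin were the positive controls.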

SMILES	MIC
O=C(O)CN1C(=O)/C(=C\c2ccc(/C=C/C(=O)c3ccc(F)cc3)cc2)SC1=S	4 µg/mL (≈ 9.36 µM)
COCOc1cccc(C(=O)/C=C/c2ccc(/C=C3/SC(=S)N(CC(=O)O)C3=O)cc2)c1	> 64 µg/mL
O=C(O)CN1C(=O)/C(=C\c2ccc(/C=C/C(=O)c3ccccc3)cc2)SC1=S	64 µg/mL (≈ 156 µM)
CCn1cc(C(=O)O)c(=O)c2cc(F)c(N3CCNCC3)cc21 [NORFLOXACIN]	1 µg/mL (≈ 3.13 µM)
CC(=O)Nc1ccc(C(=O)/C=C/c2ccc(/C=C3/SC(=S)N(CC(=O)O)C3=O)cc2)cc1	> 64 µg/mL

Each molecule was assayed on Escherichia coli (assay: Antibacterial activity against Escherichia coli 1356 after 20 hrs by twofold serial dilution technique). Conditions: Escherichia coli, 1356, 20 h.
Format: functional
Summary of the method: (§2)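 Inoculum was 10⁵ CFU/mL. MIC was read after 20 h at 37 °C. The MRSA and QRSA strains were multidrug-resistant clinical isolates. Oxacillin and norfloxacin served as positive controls.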

SMILES	MIC
O=C(O)CN1C(=O)/C(=C\c2ccc(/C=C/C(=O)c3ccc(F)cc3)cc2)SC1=S	> 64 µg/mL
COCOc1cccc(C(=O)/C=C/c2ccc(/C=C3/SC(=S)N(CC(=O)O)C3=O)cc2)c1	> 64 µg/mL
O=C(O)CN1C(=O)/C(=C\c2ccc(/C=C/C(=O)c3ccccc3)cc2)SC1=S	> 64 µg/mL
CCn1cc(C(=O)O)c(=O)c2cc(F)c(N3CCNCC3)cc21 [NORFLOXACIN]	16 µg/mL (≈ 50.1 µM)
CC(=O)Nc1ccc(C(=O)/C=C/c2ccc(/C=C3/SC(=S)N(CC(=O)O)C3=O)cc2)cc1	> 64 µg/mL

The molecules below were run on Escherichia coli (assay: Antibacterial activity against Escherichia coli 1924 at 64 ug/ml). Conditions: not given.
Format: functional, organism-based

SMILES	Activity
O=C(O)CN1C(=O)/C(=C\c2ccc(/C=C/C(=O)c3ccc(F)cc3)cc2)SC1=S	inactive
COCOc1cccc(C(=O)/C=C/c2ccc(/C=C3/SC(=S)N(CC(=O)O)C3=O)cc2)c1	inactive
O=C(O)CN1C(=O)/C(=C\c2ccc(/C=C/C(=O)c3ccccc3)cc2)SC1=S	inactive
CC(=O)Nc1ccc(C(=O)/C=C/c2ccc(/C=C3/SC(=S)N(CC(=O)O)C3=O)cc2)cc1	inactive

Each molecule was assayed on Staphylococcus aureus (assay: Antibacterial activity against Staphylococcus aureus RN 4220 after 20 hrs by twofold serial dilution technique). Conditions: RN 4220, 20 h.
Format: functional
Summary of the method: as §2

SMILES	MIC
O=C(O)CN1C(=O)/C(=C\c2ccc(/C=C/C(=O)c3ccc(F)cc3)cc2)SC1=S	4 µg/mL (≈ 9.36 µM)
COCOc1cccc(C(=O)/C=C/c2ccc(/C=C3/SC(=S)N(CC(=O)O)C3=O)cc2)c1	> 64 µg/mL
O=C(O)CN1C(=O)/C(=C\c2ccc(/C=C/C(=O)c3ccccc3)cc2)SC1=S	32 µg/mL (≈ 78.1 µM)
CCn1cc(C(=O)O)c(=O)c2cc(F)c(N3CCNCC3)cc21 [NORFLOXACIN]	2 µg/mL (≈ 6.26 µM)
CC(=O)Nc1ccc(C(=O)/C=C/c2ccc(/C=C3/SC(=S)N(CC(=O)O)C3=O)cc2)cc1	> 64 µg/mL

The molecules below were run on Staphylococcus aureus (assay: Antibacterial activity against Staphylococcus aureus KCTC 209 after 20 hrs by twofold serial dilution technique). Conditions: KCTC 209, 20 h.
Format: functional
Summary of the method: as §2

SMILES	MIC
O=C(O)CN1C(=O)/C(=C\c2ccc(/C=C/C(=O)c3ccc(F)cc3)cc2)SC1=S	4 µg/mL (≈ 9.36 µM)
COCOc1cccc(C(=O)/C=C/c2ccc(/C=C3/SC(=S)N(CC(=O)O)C3=O)cc2)c1	> 64 µg/mL
O=C(O)CN1C(=O)/C(=C\c2ccc(/C=C/C(=O)c3ccccc3)cc2)SC1=S	32 µg/mL (≈ 78.1 µM)
CCn1cc(C(=O)O)c(=O)c2cc(F)c(N3CCNCC3)cc21 [NORFLOXACIN]	4 µg/mL (≈ 12.5 µM)
CC(=O)Nc1ccc(C(=O)/C=C/c2ccc(/C=C3/SC(=S)N(CC(=O)O)C3=O)cc2)cc1	> 64 µg/mL

Each molecule was assayed on Streptococcus mutans (assay: Antibacterial activity against Streptococcus mutans KCTC 3065 after 20 hrs by twofold serial dilution technique). Conditions: KCTC 3065, 20 h.
Format: functional
Summary of the method: as §1

SMILES	MIC
O=C(O)CN1C(=O)/C(=C\c2ccc(/C=C/C(=O)c3ccc(F)cc3)cc2)SC1=S	4 µg/mL (≈ 9.36 µM)
COCOc1cccc(C(=O)/C=C/c2ccc(/C=C3/SC(=S)N(CC(=O)O)C3=O)cc2)c1	> 64 µg/mL
O=C(O)CN1C(=O)/C(=C\c2ccc(/C=C/C(=O)c3ccccc3)cc2)SC1=S	64 µg/mL (≈ 156 µM)
CCn1cc(C(=O)O)c(=O)c2cc(F)c(N3CCNCC3)cc21 [NORFLOXACIN]	1 µg/mL (≈ 3.13 µM)
CC(=O)Nc1ccc(C(=O)/C=C/c2ccc(/C=C3/SC(=S)N(CC(=O)O)C3=O)cc2)cc1	> 64 µg/mL

These molecules were tested on Escherichia coli (assay: Antibacterial activity against Escherichia coli 1924 after 20 hrs by twofold serial dilution technique). Conditions: Escherichia coli, 1924, 20 h.
Format: functional
Summary of the method: as §2

SMILES	MIC
O=C(O)CN1C(=O)/C(=C\c2ccc(/C=C/C(=O)c3ccc(F)cc3)cc2)SC1=S	> 64 µg/mL
COCOc1cccc(C(=O)/C=C/c2ccc(/C=C3/SC(=S)N(CC(=O)O)C3=O)cc2)c1	> 64 µg/mL
O=C(O)CN1C(=O)/C(=C\c2ccc(/C=C/C(=O)c3ccccc3)cc2)SC1=S	> 64 µg/mL
CCn1cc(C(=O)O)c(=O)c2cc(F)c(N3CCNCC3)cc21 [NORFLOXACIN]	16 µg/mL (≈ 50.1 µM)
CC(=O)Nc1ccc(C(=O)/C=C/c2ccc(/C=C3/SC(=S)N(CC(=O)O)C3=O)cc2)cc1	> 64 µg/mL

Each molecule was assayed on Escherichia coli (assay: Antibacterial activity against Escherichia coli 1356 at 64 ug/ml). Conditions: not given.
Format: functional, organism-based

SMILES	Activity
O=C(O)CN1C(=O)/C(=C\c2ccc(/C=C/C(=O)c3ccc(F)cc3)cc2)SC1=S	inactive
COCOc1cccc(C(=O)/C=C/c2ccc(/C=C3/SC(=S)N(CC(=O)O)C3=O)cc2)c1	inactive
O=C(O)CN1C(=O)/C(=C\c2ccc(/C=C/C(=O)c3ccccc3)cc2)SC1=S	inactive
CC(=O)Nc1ccc(C(=O)/C=C/c2ccc(/C=C3/SC(=S)N(CC(=O)O)C3=O)cc2)cc1	inactive

Each molecule was assayed on Staphylococcus aureus (assay: Antibacterial activity against Staphylococcus aureus MRSA CCARM 3506 after 20 hrs by twofold serial dilution technique). Conditions: MRSA CCARM 3506, 20 h.
Format: functional
Summary of the method: as §2

SMILES	MIC
O=C(O)CN1C(=O)/C(=C\c2ccc(/C=C/C(=O)c3ccc(F)cc3)cc2)SC1=S	4 µg/mL (≈ 9.36 µM)
CCn1cc(C(=O)O)c(=O)c2cc(F)c(N3CCNCC3)cc21 [NORFLOXACIN]	4 µg/mL (≈ 12.5 µM)

Each molecule was assayed on Staphylococcus aureus (assay: Antibacterial activity against Staphylococcus aureus QRSA CCARM 3519 after 20 hrs by twofold serial dilution technique). Conditions: QRSA CCARM 3519, 20 h.
Format: functional
Summary of the method: as §2

SMILES	MIC
O=C(O)CN1C(=O)/C(=C\c2ccc(/C=C/C(=O)c3ccc(F)cc3)cc2)SC1=S	4 µg/mL (≈ 9.36 µM)
CCn1cc(C(=O)O)c(=O)c2cc(F)c(N3CCNCC3)cc21 [NORFLOXACIN]	> 64 µg/mL

Each molecule was assayed on Staphylococcus aureus (assay: Antibacterial activity against Staphylococcus aureus QRSA CCARM 3505 after 20 hrs by twofold serial dilution technique). Conditions: QRSA CCARM 3505, 20 h.
Format: functional
Summary of the method: as §2

SMILES	MIC
O=C(O)CN1C(=O)/C(=C\c2ccc(/C=C/C(=O)c3ccc(F)cc3)cc2)SC1=S	4 µg/mL (≈ 9.36 µM)
CCn1cc(C(=O)O)c(=O)c2cc(F)c(N3CCNCC3)cc21 [NORFLOXACIN]	> 64 µg/mL

Each molecule was assayed on Staphylococcus aureus (assay: Antibacterial activity against Staphylococcus aureus KCTC 503 after 20 hrs by twofold serial dilution technique). Conditions: KCTC 503, 20 h.
Format: functional
Summary of the method: as §2

SMILES	MIC
O=C(O)CN1C(=O)/C(=C\c2ccc(/C=C/C(=O)c3ccc(F)cc3)cc2)SC1=S	4 µg/mL (≈ 9.36 µM)
COCOc1cccc(C(=O)/C=C/c2ccc(/C=C3/SC(=S)N(CC(=O)O)C3=O)cc2)c1	> 64 µg/mL
O=C(O)CN1C(=O)/C(=C\c2ccc(/C=C/C(=O)c3ccccc3)cc2)SC1=S	32 µg/mL (≈ 78.1 µM)
CCn1cc(C(=O)O)c(=O)c2cc(F)c(N3CCNCC3)cc21 [NORFLOXACIN]	2 µg/mL (≈ 6.26 µM)
CC(=O)Nc1ccc(C(=O)/C=C/c2ccc(/C=C3/SC(=S)N(CC(=O)O)C3=O)cc2)cc1	> 64 µg/mL

Each molecule was assayed on Staphylococcus aureus (assay: Antibacterial activity against Staphylococcus aureus MRSA CCARM 3167 after 20 hrs by twofold serial dilution technique). Conditions: MRSA CCARM 3167, 20 h.
Format: functional
Summary of the method: as §2

SMILES	MIC
O=C(O)CN1C(=O)/C(=C\c2ccc(/C=C/C(=O)c3ccc(F)cc3)cc2)SC1=S	4 µg/mL (≈ 9.36 µM)
CCn1cc(C(=O)O)c(=O)c2cc(F)c(N3CCNCC3)cc21 [NORFLOXACIN]	8 µg/mL (≈ 25.1 µM)
